Laboratory results published in ChEMBL document CHEMBL4390647, “Efficient click chemistry towards novel 1H-1,2,3-triazole-tethered 4H-chromene-d-glucose conjugates: Design, synthesis and evaluation of in vitro antibacterial, MRSA and antifungal activities” (Eur J Med Chem, 2019).
Values after ≈ are worked out from the molar mass of the structure shown.

Assays:
Bacillus subtilis = assay: Antibacterial activity against Bacillus subtilis ATCC 11774 after 18 to 20 hrs by microbroth dilution method; assay type: functional
Summary of the method: (§1)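 Inoculum from a 4–6-h broth adjusted to 0.5 McFarland, final 5 × 10⁵ CFU/mL. Incubation at 35°C for 18–20 h. MIC taken as the lowest concentration giving complete inhibition of visible growth; three experiments.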

Staphylococcus aureus [1] = assay: Antibacterial activity against Staphylococcus aureus ATCC 11632 after 18 to 20 hrs by microbroth dilution method; assay type: functional; summary of the method: as §1
[2] = tested on: Staphylococcus epidermidis; assay: Antibacterial activity against Staphylococcus epidermidis ATCC 12228 after 18 to 20 hrs by microbroth dilution method; assay type: functional; summary of the method: as §1
Escherichia coli = assay: Antibacterial activity against Escherichia coli ATCC 25922 measured after 18 to 20 hrs by microbroth dilution method; assay type: functional; summary of the method: as §1
Pseudomonas aeruginosa = assay: Antibacterial activity against Pseudomonas aeruginosa […] measured after 18 to 20 hrs by microbroth dilution method; assay type: functional; summary of the method: as §1
Salmonella typhimurium = assay: Antibacterial activity against Salmonella typhimurium ATCC 14028 measured after 18 to 20 hrs by microbroth dilution method; assay type: functional, Salmonella enterica subsp. enterica serovar Typhimurium; details: Salmonella enterica; summary of the method: as §1
Staphylococcus aureus [3] = assay: Antibacterial activity against Staphylococcus aureus MRSA198 clinical isolate-1 measured after 18 to 20 hrs by microbroth dilution method; assay type: functional; details: MRSA198 isolate-1
Staphylococcus aureus [4] = assay: Antibacterial activity against Staphylococcus aureus MRSA198 clinical isolate-2 measured after 18 to 20 hrs by microbroth dilution method; assay type: functional; details: MRSA198 isolate-2
Staphylococcus aureus [5] = assay: Antibacterial activity against Staphylococcus aureus MRSA198 clinical isolate-3 measured after 18 to 20 hrs by microbroth dilution method; assay type: functional; details: MRSA198 isolate-3
Aspergillus niger = assay: Antifungal activity against Aspergillus niger ATCC 439 measured after 72 hrs by agar dilution method; assay type: functional; details: ATCC 439, 72 h
Summary of the method: (§2)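 Agar dilution on Sabouraud dextrose agar, with compounds at […] to 0.78 μM in twofold steps. Fungal suspensions at 10 CFU/mL as printed were applied to the compound-containing plates. Incubation at 35°C; MIC read after 72 h. Three experiments.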

Aspergillus flavus = assay: Antifungal activity against Aspergillus flavus ATCC 204304 measured after 72 hrs by agar dilution method; assay type: functional; details: ATCC 204304, 72 h; summary of the method: as §2
Candida albicans = assay: Antifungal activity against Candida albicans ATCC 7754 after 72 hrs by agar dilution method; assay type: functional; details: ATCC 7754, 72 h; summary of the method: as §2
Saccharomyces cerevisiae = assay: Antifungal activity against Saccharomyces cerevisiae SH 20 after 72 hrs by agar dilution method; assay type: functional; details: SH 20, 72 h; summary of the method: as §2
[6] = Cytotoxicity against mouse RAW264.7 cells assessed as growth inhibition at 50 ug/mL after 120 hrs by MTT assay relative to control; assay type: cell-based; details: read-out: GI
Summary of the method: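 RAW 264.7 mouse macrophages were seeded at 25,000 cells/well and left to attach overnight. Compound in DMSO was added from a 200× concentrate, in duplicate wells, to a 50 μg/mL test level; DMSO served as control. Exposure 120 h at 37°C in 5% CO₂. MTT (4 mg/mL in PBS) was added for 4 h, formazan dissolved in DMSO, and absorbance read at 560 nm. Viability expressed as % of untreated cells, mean ± SE of at least three independent experiments.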

Klebsiella pneumoniae = assay: Antibacterial activity against measured after Klebsiella pneumoniae ATCC 4352 measured after 18 to 20 hrs by microbroth dilution method; assay type: functional; summary of the method: as §1

Row | SMILES | MIC (Bacillus subtilis) | MIC (Staphylococcus aureus [1]) | MIC [2] | MIC (Escherichia coli) | MIC (Pseudomonas aeruginosa) | MIC (Salmonella typhimurium) | MIC (Staphylococcus aureus [3]) | MIC (Staphylococcus aureus [4]) | MIC (Staphylococcus aureus [5]) | MIC (Aspergillus niger) | MIC (Aspergillus flavus) | MIC (Candida albicans) | MIC (Saccharomyces cerevisiae) | MIC (Klebsiella pneumoniae) | inhibition at 120 h, 50 ug/mL [6]
1 | COc1cc(OC)cc(C2C(C#N)=C(N)Oc3cc(OCc4cn([C@@H]5O[C@H](COC(C)=O)[C@@H](OC(C)=O)[C@H](OC(C)=O)[C@H]5OC(C)=O)nn4)ccc32)c1 (some centres undefined) | 50 µM (≈ 36.8 µg/mL) | 100 µM (≈ 73.6 µg/mL) | 3.12 µM (≈ 2.3 µg/mL) | 100 µM (≈ 73.6 µg/mL) | – | 50 µM (≈ 36.8 µg/mL) | 400 µM (≈ 294 µg/mL) | 400 µM (≈ 294 µg/mL) | 200 µM (≈ 147 µg/mL) | 100 µM (≈ 73.6 µg/mL) | 50 µM (≈ 36.8 µg/mL) | 25 µM (≈ 18.4 µg/mL) | 6.25 µM (≈ 4.6 µg/mL) | 100 µM (≈ 73.6 µg/mL) | 19.5%
2 | CN[C@H](CC(C)C)C(=O)N[C@H]1C(=O)N[C@@H](CC(N)=O)C(=O)N[C@H]2C(=O)N[C@H]3C(=O)N[C@H](C(=O)N[C@H](C(=O)O)c4cc(O)cc(O)c4-c4cc3ccc4O)[C@H](O)c3ccc(c(Cl)c3)Oc3cc2cc(c3O[C@@H]2O[C@H](CO)[C@@H](O)[C@H](O)[C@H]2O[C@H]2C[C@](C)(N)[C@H](O)[C@H](C)O2)Oc2ccc(cc2Cl)[C@H]1O [VANCOMYCIN] | 0.78 µM (≈ 1.13 µg/mL) | 1.56 µM (≈ 2.26 µg/mL) | 3.12 µM (≈ 4.52 µg/mL) | 3.12 µM (≈ 4.52 µg/mL) | 3.12 µM (≈ 4.52 µg/mL) | 3.12 µM (≈ 4.52 µg/mL) | 1.55 µM (≈ 2.25 µg/mL) | 1.56 µM (≈ 2.26 µg/mL) | 1.56 µM (≈ 2.26 µg/mL) | – | – | – | – | 3.12 µM (≈ 4.52 µg/mL) | –
3 | CC(=O)OC[C@H]1O[C@@H](n2cc(COc3ccc4c(c3)OC(N)=C(C#N)C4c3ccc(Cl)cc3Cl)nn2)[C@H](OC(C)=O)[C@@H](OC(C)=O)[C@@H]1OC(C)=O (some centres undefined) | 3.12 µM (≈ 2.32 µg/mL) | 12.5 µM (≈ 9.31 µg/mL) | 12.5 µM (≈ 9.31 µg/mL) | 3.12 µM (≈ 2.32 µg/mL) | 50 µM (≈ 37.2 µg/mL) | 3.12 µM (≈ 2.32 µg/mL) | 6.25 µM (≈ 4.65 µg/mL) | 1.56 µM (≈ 1.16 µg/mL) | 3.12 µM (≈ 2.32 µg/mL) | – | 25 µM (≈ 18.6 µg/mL) | 100 µM (≈ 74.5 µg/mL) | 400 µM (≈ 298 µg/mL) | 200 µM (≈ 149 µg/mL) | 18.1%
4 | Clc1ccc(COC(Cn2ccnc2)c2ccc(Cl)cc2Cl)c(Cl)c1 (centres undefined) [MICONAZOLE] | – | – | – | – | – | – | – | – | – | 1.56 µM (≈ 0.649 µg/mL) | 1.56 µM (≈ 0.649 µg/mL) | 3.12 µM (≈ 1.3 µg/mL) | 3.12 µM (≈ 1.3 µg/mL) | – | –

Second part, led by results:

Row | MIC (Bacillus subtilis) | MIC (Staphylococcus aureus [1]) | MIC [2] | MIC (Escherichia coli) | MIC (Pseudomonas aeruginosa) | MIC (Salmonella typhimurium) | MIC (Staphylococcus aureus [3]) | MIC (Staphylococcus aureus [4]) | MIC (Staphylococcus aureus [5]) | MIC (Aspergillus niger) | MIC (Aspergillus flavus) | MIC (Candida albicans) | MIC (Saccharomyces cerevisiae) | MIC (Klebsiella pneumoniae) | SMILES | inhibition at 120 h, 50 ug/mL [6]
5 | 50 µM (≈ 36 µg/mL) | 3.12 µM (≈ 2.25 µg/mL) | 400 µM (≈ 288 µg/mL) | 50 µM (≈ 36 µg/mL) | 12.5 µM (≈ 9.01 µg/mL) | 400 µM (≈ 288 µg/mL) | 1.56 µM (≈ 1.12 µg/mL) | 6.25 µM (≈ 4.5 µg/mL) | 3.12 µM (≈ 2.25 µg/mL) | 12.5 µM (≈ 9.01 µg/mL) | 50 µM (≈ 36 µg/mL) | 200 µM (≈ 144 µg/mL) | 6.25 µM (≈ 4.5 µg/mL) | – | CC(=O)OC[C@H]1O[C@@H](n2cc(COc3ccc4c(c3)OC(N)=C(C#N)C4c3cccc([N+](=O)[O-])c3)nn2)[C@H](OC(C)=O)[C@@H](OC(C)=O)[C@@H]1OC(C)=O (some centres undefined) | 15.6%
6 | 100 µM (≈ 72.1 µg/mL) | 6.25 µM (≈ 4.5 µg/mL) | 12.5 µM (≈ 9.01 µg/mL) | 50 µM (≈ 36 µg/mL) | 400 µM (≈ 288 µg/mL) | – | 6.25 µM (≈ 4.5 µg/mL) | 1.56 µM (≈ 1.12 µg/mL) | 3.12 µM (≈ 2.25 µg/mL) | 400 µM (≈ 288 µg/mL) | 6.25 µM (≈ 4.5 µg/mL) | 50 µM (≈ 36 µg/mL) | – | 400 µM (≈ 288 µg/mL) | CC(=O)OC[C@H]1O[C@@H](n2cc(COc3ccc4c(c3)OC(N)=C(C#N)C4c3ccccc3[N+](=O)[O-])nn2)[C@H](OC(C)=O)[C@@H](OC(C)=O)[C@@H]1OC(C)=O (some centres undefined) | 15.4%
7 | 50 µM (≈ 36 µg/mL) | 400 µM (≈ 288 µg/mL) | 50 µM (≈ 36 µg/mL) | 400 µM (≈ 288 µg/mL) | 50 µM (≈ 36 µg/mL) | – | 400 µM (≈ 288 µg/mL) | 400 µM (≈ 288 µg/mL) | 200 µM (≈ 144 µg/mL) | – | 1.56 µM (≈ 1.12 µg/mL) | 25 µM (≈ 18 µg/mL) | 3.12 µM (≈ 2.25 µg/mL) | 12.5 µM (≈ 9.01 µg/mL) | CC(=O)OC[C@H]1O[C@@H](n2cc(COc3ccc4c(c3)OC(N)=C(C#N)C4c3ccc([N+](=O)[O-])cc3)nn2)[C@H](OC(C)=O)[C@@H](OC(C)=O)[C@@H]1OC(C)=O (some centres undefined) | 27.6%
8 | 1.56 µM (≈ 1.11 µg/mL) | 200 µM (≈ 142 µg/mL) | 3.12 µM (≈ 2.22 µg/mL) | 1.56 µM (≈ 1.11 µg/mL) | 12.5 µM (≈ 8.88 µg/mL) | 6.25 µM (≈ 4.44 µg/mL) | – | – | 400 µM (≈ 284 µg/mL) | 400 µM (≈ 284 µg/mL) | 6.25 µM (≈ 4.44 µg/mL) | 25 µM (≈ 17.8 µg/mL) | – | 400 µM (≈ 284 µg/mL) | CC(=O)OC[C@H]1O[C@@H](n2cc(COc3ccc4c(c3)OC(N)=C(C#N)C4c3ccccc3Cl)nn2)[C@H](OC(C)=O)[C@@H](OC(C)=O)[C@@H]1OC(C)=O (some centres undefined) | 21.1%
